# Test results: publication PMC6828636 (European Journal of Drug Metabolism and Pharmacokinetics, 2019)
# Like-named read-outs stand apart in the source and are kept apart here.
# Assays:
# [1] = biological target: T1, CYP1A2 (Homo sapiens, UniProt P05177); assay: biochemical; type: in vitro ADME; conditions: read-out: IC50, CYP1A2; human liver microsomes; substrate phenacetin
# T1 sequence (P05177 1-516): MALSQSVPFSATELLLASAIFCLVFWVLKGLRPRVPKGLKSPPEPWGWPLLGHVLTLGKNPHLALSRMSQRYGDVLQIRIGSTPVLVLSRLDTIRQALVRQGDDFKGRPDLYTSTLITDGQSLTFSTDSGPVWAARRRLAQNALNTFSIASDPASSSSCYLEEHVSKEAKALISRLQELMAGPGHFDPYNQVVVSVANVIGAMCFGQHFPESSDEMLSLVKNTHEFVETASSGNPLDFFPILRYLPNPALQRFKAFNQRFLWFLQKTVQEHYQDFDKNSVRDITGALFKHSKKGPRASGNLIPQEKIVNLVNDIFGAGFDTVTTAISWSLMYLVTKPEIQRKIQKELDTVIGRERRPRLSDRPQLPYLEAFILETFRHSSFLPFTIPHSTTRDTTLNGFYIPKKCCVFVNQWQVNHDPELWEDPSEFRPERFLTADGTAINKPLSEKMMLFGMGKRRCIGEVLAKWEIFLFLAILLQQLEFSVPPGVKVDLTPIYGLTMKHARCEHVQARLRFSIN
# [2] = biological target: CYP3A4 (Homo sapiens, UniProt P08684); assay: CYP3A4 inhibition in human liver microsomes; type: in vitro ADME; conditions: human liver microsomes
# CYP3A4, sequence (P08684 whole entry, canonical isoform): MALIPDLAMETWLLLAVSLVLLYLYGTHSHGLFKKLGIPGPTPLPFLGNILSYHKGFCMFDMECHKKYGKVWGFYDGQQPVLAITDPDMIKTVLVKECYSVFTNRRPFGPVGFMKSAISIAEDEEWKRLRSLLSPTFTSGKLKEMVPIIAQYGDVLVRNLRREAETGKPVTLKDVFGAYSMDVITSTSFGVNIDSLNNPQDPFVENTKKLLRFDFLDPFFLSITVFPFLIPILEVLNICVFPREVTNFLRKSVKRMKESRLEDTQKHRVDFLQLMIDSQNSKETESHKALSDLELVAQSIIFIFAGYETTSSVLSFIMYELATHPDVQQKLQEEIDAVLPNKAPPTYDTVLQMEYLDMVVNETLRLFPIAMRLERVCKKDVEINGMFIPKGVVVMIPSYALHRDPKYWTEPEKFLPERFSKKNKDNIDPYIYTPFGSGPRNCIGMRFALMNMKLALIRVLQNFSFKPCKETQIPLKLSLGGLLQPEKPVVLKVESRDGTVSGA
# Outline: (§1)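 Pooled human liver microsomes were incubated with standard CYP-selective substrates, with and without test compound at 0.03–100 μM. Standard selective inhibitors for each isoform ran in parallel as positive controls. Read-out was IC50. For CYP3A4 only, time-dependent inhibition was also tested after 30 min preincubation, using midazolam and testosterone as substrates.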
# [3] = biological target: CYP2C19 (Homo sapiens, UniProt P33261); assay: CYP2C19 inhibition in human liver microsomes; type: in vitro ADME; conditions: read-out: IC50, CYP2C19; human liver microsomes; substrate S-mephenytoin
# CYP2C19, sequence (P33261 whole entry): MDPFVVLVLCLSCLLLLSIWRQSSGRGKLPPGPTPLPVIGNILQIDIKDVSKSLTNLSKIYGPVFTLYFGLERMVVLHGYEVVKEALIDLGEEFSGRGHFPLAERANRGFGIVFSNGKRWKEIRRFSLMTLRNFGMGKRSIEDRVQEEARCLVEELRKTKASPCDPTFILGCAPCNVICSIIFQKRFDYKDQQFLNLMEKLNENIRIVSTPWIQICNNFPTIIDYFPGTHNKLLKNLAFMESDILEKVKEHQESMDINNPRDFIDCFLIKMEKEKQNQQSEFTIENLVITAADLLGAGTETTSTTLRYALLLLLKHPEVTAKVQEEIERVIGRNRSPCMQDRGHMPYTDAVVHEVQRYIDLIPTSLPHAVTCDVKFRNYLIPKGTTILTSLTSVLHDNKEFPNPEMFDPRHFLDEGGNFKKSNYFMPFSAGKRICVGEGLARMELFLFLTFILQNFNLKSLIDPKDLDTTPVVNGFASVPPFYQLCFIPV
# Outline: as §1
# [4] = biological target: CYP2E1 (Homo sapiens, UniProt P05181); assay: CYP2E1 inhibition in human liver microsomes; type: in vitro ADME; conditions: read-out: IC50, CYP2E1; human liver microsomes; substrate chlorzoxazone
# CYP2E1, sequence (P05181 whole entry): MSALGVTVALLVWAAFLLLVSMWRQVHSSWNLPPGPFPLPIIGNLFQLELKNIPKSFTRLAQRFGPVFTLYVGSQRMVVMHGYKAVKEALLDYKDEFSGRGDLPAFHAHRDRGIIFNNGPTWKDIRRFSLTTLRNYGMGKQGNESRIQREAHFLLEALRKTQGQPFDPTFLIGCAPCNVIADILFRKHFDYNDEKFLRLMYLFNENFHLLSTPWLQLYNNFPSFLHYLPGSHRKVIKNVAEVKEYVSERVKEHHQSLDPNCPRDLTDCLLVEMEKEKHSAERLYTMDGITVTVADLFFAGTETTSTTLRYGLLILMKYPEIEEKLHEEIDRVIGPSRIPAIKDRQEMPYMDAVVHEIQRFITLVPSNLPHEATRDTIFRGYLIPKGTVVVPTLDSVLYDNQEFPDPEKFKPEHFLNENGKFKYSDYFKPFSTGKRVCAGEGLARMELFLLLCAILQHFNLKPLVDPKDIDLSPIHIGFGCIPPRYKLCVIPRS
# Outline: as §1
# [5] = Clinical plasma and intestinal concentrations of darolutamide; set-up: species or system human
# [6] = biological target: CYP2C9 (Homo sapiens, UniProt P11712); assay: CYP2C9 inhibition in human liver microsomes; type: in vitro ADME; conditions: read-out: IC50, CYP2C9; human liver microsomes; substrate diclofenac
# CYP2C9, sequence (P11712 whole entry): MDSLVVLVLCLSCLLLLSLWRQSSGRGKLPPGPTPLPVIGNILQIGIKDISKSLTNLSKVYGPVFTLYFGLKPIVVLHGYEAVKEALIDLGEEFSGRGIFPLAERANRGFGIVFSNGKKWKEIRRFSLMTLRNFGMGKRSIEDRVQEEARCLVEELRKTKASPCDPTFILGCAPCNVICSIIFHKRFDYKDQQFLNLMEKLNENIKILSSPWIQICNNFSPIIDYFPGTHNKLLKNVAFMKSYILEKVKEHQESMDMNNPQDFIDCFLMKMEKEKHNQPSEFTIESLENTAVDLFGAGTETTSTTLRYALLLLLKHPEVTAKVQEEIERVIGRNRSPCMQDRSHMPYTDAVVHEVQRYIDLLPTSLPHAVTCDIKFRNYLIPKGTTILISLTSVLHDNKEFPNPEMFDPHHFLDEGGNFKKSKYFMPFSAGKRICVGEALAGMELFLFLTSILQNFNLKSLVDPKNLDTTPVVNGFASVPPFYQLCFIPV
# Outline: as §1
# [7] = biological target: T2, CYP2B6 (Homo sapiens, UniProt P20813); assay: biochemical; type: in vitro ADME; conditions: read-out: IC50, CYP2B6; human liver microsomes; substrate bupropion
# T2 sequence (P20813 1-491): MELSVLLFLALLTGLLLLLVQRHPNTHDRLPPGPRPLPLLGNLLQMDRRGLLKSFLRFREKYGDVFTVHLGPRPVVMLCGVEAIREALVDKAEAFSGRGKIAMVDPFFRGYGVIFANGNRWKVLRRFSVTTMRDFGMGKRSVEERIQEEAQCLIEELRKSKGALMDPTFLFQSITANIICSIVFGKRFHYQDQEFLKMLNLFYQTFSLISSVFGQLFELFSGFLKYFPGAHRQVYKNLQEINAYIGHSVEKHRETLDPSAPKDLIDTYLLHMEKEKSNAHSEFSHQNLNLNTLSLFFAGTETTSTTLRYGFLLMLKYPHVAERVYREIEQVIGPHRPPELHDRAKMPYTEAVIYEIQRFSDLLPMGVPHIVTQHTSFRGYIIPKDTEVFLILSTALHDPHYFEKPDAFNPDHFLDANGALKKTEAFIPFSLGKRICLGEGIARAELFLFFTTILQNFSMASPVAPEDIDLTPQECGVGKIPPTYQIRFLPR
# [8] = biological target: T3, CYP2C8 (Homo sapiens, UniProt P10632); assay: CYP2C8 inhibition in human liver microsomes; type: in vitro ADME; conditions: read-out: IC50, CYP2C8; human liver microsomes; substrate amodiaquine
# T3 sequence (P10632 1-490): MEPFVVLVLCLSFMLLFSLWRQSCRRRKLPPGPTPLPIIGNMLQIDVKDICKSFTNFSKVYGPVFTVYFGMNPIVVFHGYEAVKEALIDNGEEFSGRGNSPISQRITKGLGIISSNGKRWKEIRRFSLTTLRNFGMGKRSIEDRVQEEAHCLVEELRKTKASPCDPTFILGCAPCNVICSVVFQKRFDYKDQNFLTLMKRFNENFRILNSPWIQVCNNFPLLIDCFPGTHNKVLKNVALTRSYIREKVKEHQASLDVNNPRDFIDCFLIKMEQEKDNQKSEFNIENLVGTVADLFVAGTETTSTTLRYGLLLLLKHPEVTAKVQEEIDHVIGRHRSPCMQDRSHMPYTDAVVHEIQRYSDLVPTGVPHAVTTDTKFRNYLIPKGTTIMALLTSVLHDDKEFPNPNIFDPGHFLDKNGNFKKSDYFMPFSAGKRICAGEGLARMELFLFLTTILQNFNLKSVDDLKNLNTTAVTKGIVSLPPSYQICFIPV
# Outline: as §1
# [9] = biological target: T4, CYP2A6 (Homo sapiens, UniProt P11509); assay: CYP2A6 inhibition in human liver microsomes; type: in vitro ADME; conditions: read-out: IC50, CYP2A6; human liver microsomes; substrate coumarin
# T4 sequence (P11509 1-494): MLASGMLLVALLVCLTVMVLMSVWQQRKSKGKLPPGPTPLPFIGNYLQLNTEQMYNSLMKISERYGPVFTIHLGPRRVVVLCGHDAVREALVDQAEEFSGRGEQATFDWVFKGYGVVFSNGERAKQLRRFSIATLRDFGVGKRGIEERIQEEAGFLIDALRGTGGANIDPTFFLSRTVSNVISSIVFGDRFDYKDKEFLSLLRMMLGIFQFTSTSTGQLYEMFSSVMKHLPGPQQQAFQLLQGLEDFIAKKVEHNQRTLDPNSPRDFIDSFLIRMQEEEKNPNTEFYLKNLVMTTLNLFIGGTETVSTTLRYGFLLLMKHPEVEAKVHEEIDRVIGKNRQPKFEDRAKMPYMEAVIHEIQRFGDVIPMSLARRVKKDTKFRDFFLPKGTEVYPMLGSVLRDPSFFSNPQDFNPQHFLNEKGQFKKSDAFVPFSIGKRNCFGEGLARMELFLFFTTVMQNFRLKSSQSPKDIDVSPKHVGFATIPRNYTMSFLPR
# Outline: as §1
# [10] = biological target: T5, UGT1A1 (Homo sapiens, UniProt P22309); assay: UGT1A1 inhibition in human liver microsomes; type: in vitro ADME; conditions: read-out: IC50, UGT1A1, substrate estradiol
# T5 sequence (P22309 26-533): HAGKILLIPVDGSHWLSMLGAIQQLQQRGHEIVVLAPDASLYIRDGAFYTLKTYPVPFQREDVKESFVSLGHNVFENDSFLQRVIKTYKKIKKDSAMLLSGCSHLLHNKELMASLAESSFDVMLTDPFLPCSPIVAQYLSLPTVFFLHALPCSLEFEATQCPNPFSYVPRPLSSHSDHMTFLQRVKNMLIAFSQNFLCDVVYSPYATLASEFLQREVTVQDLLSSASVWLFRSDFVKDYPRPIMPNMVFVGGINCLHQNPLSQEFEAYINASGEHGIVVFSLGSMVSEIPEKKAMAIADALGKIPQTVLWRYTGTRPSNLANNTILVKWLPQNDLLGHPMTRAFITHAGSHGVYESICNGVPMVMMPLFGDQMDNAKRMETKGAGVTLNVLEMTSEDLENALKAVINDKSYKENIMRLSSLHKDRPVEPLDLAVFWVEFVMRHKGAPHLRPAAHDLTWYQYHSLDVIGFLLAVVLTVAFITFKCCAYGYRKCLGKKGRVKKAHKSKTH
# Outline: (§2)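 Glucuronidation of UGT-selective substrates was measured in human liver microsomes with and without test compound, using a rank-order approach. Standard inhibitors for each isoform were incubated in parallel as positive controls.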
# [11] = biological target: CYP2D6 (Homo sapiens, UniProt P10635); assay: CYP2D6 inhibition in human liver microsomes; type: in vitro ADME; conditions: read-out: IC50, CYP2D6; human liver microsomes; substrate dextromethorphan
# CYP2D6, sequence (P10635 whole entry): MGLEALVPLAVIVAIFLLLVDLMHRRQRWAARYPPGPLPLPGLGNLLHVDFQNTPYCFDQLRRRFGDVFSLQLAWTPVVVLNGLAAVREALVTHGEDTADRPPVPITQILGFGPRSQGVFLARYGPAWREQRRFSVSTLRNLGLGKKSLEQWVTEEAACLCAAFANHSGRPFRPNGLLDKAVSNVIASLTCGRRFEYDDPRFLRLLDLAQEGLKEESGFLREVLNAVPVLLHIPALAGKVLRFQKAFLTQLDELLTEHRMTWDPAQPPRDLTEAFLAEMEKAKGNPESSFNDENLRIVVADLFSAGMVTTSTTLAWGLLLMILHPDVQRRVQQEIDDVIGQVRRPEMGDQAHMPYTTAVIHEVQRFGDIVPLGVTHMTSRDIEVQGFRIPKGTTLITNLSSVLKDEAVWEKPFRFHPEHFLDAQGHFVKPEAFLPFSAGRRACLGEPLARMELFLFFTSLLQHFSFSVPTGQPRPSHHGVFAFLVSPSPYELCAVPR
# Outline: as §1
# [12] = biological target: UGT1A9 (Homo sapiens, UniProt O60656); assay: UGT1A9 inhibition in human liver microsomes; type: in vitro ADME
# UGT1A9, sequence (O60656 26-530): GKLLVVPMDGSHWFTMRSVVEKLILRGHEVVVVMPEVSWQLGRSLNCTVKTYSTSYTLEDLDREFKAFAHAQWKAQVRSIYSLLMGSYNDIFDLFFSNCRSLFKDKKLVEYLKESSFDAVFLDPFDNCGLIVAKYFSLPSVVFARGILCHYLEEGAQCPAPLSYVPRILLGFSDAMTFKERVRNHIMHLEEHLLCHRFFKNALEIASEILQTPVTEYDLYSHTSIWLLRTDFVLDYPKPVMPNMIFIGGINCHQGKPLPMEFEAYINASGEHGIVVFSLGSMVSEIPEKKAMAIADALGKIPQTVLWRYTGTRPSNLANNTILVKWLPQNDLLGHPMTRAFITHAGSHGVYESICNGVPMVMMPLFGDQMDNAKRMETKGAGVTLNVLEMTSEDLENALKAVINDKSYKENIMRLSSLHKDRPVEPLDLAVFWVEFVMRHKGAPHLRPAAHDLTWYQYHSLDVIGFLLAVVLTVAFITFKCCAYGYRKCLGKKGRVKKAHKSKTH
# Outline: as §2
# [13] = type: in vivo, human; conditions: healthy male volunteers
# [14] = cited from earlier work
# [15] = Phase I study: darolutamide effect on rosuvastatin pharmacokinetics; type: in vivo, human
# [16] = read-out: IC50, CYP3A4 (with pre-incubation), substrate midazolam, 30 min pre-incubation
# [17] = read-out: IC50, CYP3A4 (with pre-incubation), substrate testosterone, 30 min pre-incubation
# [18] = read-out: IC50, CYP3A4, substrate midazolam
# [19] = read-out: IC50, CYP3A4, substrate testosterone
# [20] = midazolam 1 mg and dabigatran etexilate 75 mg cocktail, darolutamide 600 mg
SMILES,IC50 [1] [µM],"IC50 [2, 16] [µM]","IC50 [2, 17] [µM]","IC50 [2, 18] [µM]","IC50 [2, 19] [µM]",IC50 [3] [µM],IC50 [4] [µM],plasma concentration of unbound drug [5] [nM],IC50 [6] [µM],IC50 [7] [µM],IC50 [8] [µM],IC50 [9] [µM],IC50 [10] [µM],IC50 [11] [µM],tmax in the presence and absence of darolutamide [13],t½ in the presence and absence of darolutamide [13],"reduction in Cmax with co-administered darolutamide versus alone [13, 20] [%]",also measured
"C[C@@H](Cn1ccc(-c2ccc(C#N)c(Cl)c2)n1)NC(=O)c1cc([C@@H](C)O)[nH]n1 [(S,R)-darolutamide]",> 50,> 50,> 50,> 50,> 50,46.7,> 50,< 600,22.6,> 50,36.2,> 50,26.5,> 50,–,–,–,"IC50 ([12]; read-out: IC50, UGT1A9, substrate propofol): 12.5 µM; Ki ([12]; read-out: Ki, UGT1A9): 6.32 µM"
"C[C@H](O)c1cc(C(=O)N[C@@H](C)Cn2ccc(-c3ccc(C#N)c(Cl)c3)n2)n[nH]1 [(S,S)-darolutamide]",> 50,> 50,> 50,> 50,> 50,> 50,> 50,< 600,> 50,> 50,46.3,> 50,31.7,40.2,–,–,–,–
Cc1ncc2n1-c1ccc(Cl)cc1C(c1ccccc1F)=NC2 [midazolam],–,–,–,–,–,–,–,–,–,–,–,–,–,–,comparable,comparable,~32,–
"[H]/N=C(/N)c1ccc(NCc2nc3cc(C(=O)N(CCC(=O)O)c4ccccn4)ccc3n2C)cc1 [non-conjugated dabigatran, dabigatran]",–,–,–,–,–,–,–,–,–,–,–,–,–,–,comparable,comparable,16,"reduction in AUC with co-administered darolutamide versus alone [13, 20]: 9%"
CC(C)c1nc(N(C)S(C)(=O)=O)nc(-c2ccc(F)cc2)c1/C=C/[C@@H](O)C[C@@H](O)CC(=O)O [rosuvastatin],–,–,–,–,–,–,–,–,–,–,–,–,–,–,–,–,–,"fraction absorbed (fa) [14]: 0.5; AUC(0–24) ([14]; single dose of 5 mg rosuvastatin, healthy subjects, fasted condition): 19.2 ng·h/mL; effect of darolutamide comedication on t½ ([15]; healthy subjects): did not affect; increase in rosuvastatin exposure with darolutamide ([15]; healthy subjects, rosuvastatin 5 mg, darolutamide 600 mg twice daily): approximately fivefold; observed exposure as % of the reported fasted AUC(0–24) ([15]; human, in vivo): 34%; incidence of treatment-emergent AEs, alone versus with concomitant darolutamide ([15]; single doses of rosuvastatin 5 mg): similar"
